# Reference: ChEMBL document CHEMBL4359890, “Design, synthesis of oleanolic acid-saccharide conjugates using click chemistry methodology and study of their anti-influenza activity” (Eur J Med Chem, 2019)
# Activity calls are given as the source filed them. No cut-off for these calls is given here.
# Columns and labels:
# [1] = test system: MDCK; experiment: Cytotoxicity against dog MDCK cells assessed as reduction in cell viability at 100 uM measured after 40 hrs by Celltiter-Glo assay; type: cell-based, Canis lupus familiaris
# Summary of the method: (§1)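 Uninfected MDCK cells were grown overnight in 96-well plates with 1% FBS. They were then exposed to increasing compound concentrations, or to a single 100 μM screen, for 40 h, and viability was read by CellTiter-Glo. CC50 is the concentration causing 50% death of uninfected cells.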
# [2] = Cytotoxicity against dog MDCK cells assessed as reduction in cell viability measured after 40 hrs by Celltiter-Glo assay; type: cell-based, Canis lupus familiaris; summary of the method: as §1
# [3] = test system: Influenza A virus; experiment: Antiviral activity against Influenza A virus A/WSN/33 assessed as inhibition of virus-induced cytopathic effect after 40 hrs by Celltiter-Glo assay; type: functional, organism-based; details: A/WSN/33, 40 h
# Summary of the method: (§2)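 MDCK cells were seeded in 96-well plates, left overnight, then infected with influenza virus at MOI 0.1 and treated with the compound. After 40 h, viability was read by CellTiter-Glo luminescence. 1% DMSO (final) served as the negative control and oseltamivir phosphate as the positive control. IC50 is the concentration that inhibits virus-induced CPE by 50%, taken from dose-response curves in replicate independent experiments.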
# [4] = Selectivity index, ratio of CC50 for MDCK cells to IC50 for influenza A virus A/WSN/33; type: toxicity; details: dog, read-out: Ratio CC50/IC50
# Summary of the method: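 SI was calculated as CC50 (uninfected MDCK, 40 h CellTiter-Glo) divided by IC50 (50% inhibition of A/WSN/33 replication in MDCK, MOI 0.1, 40 h CellTiter-Glo).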
# [5] = test system: Influenza A virus; experiment: Antiviral activity against Influenza A virus A/Victoria/361/2011(H3N2) infected in MDCK cells assessed as inhibition of virus-induced cytopathic effect after 40 hrs by Celltiter-Glo assay; type: functional, organism-based; summary of the method: as §2
# [6] = test system: Influenza B virus; experiment: Antiviral activity against Influenza B virus B/Yamagata/16/88(BY) infected in MDCK cells assessed as inhibition of virus-induced cytopathic effect after 40 hrs by Celltiter-Glo assay; type: functional, organism-based; summary of the method: as §2
# [7] = test system: Influenza B virus; experiment: Antiviral activity against Influenza B virus B/Sichuan/531/2018(BV) infected in MDCK cells assessed as inhibition of virus-induced cytopathic effect after 40 hrs by Celltiter-Glo assay; type: functional, organism-based; summary of the method: as §2
# [8] = test system: Influenza B virus; experiment: Antiviral activity against Influenza B virus B/Massachusetts/2/2012(BV) infected in MDCK cells assessed as inhibition of virus-induced cytopathic effect after 40 hrs by Celltiter-Glo assay; type: functional, organism-based; summary of the method: as §2
# [9] = test system: Influenza A virus; experiment: Antiviral activity against Influenza A virus A/WSN/33 infected in MDCK cells assessed as reduction in virus-induced cytopathic effect at 100 uM after 40 hrs by Celltiter-Glo assay relative to control; type: functional; details: A/WSN/33, MDCK
# Summary of the method: (§3)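 This was a single-concentration screen at 100 μM in MDCK cells infected with A/WSN/33 at MOI 0.1. CPE protection was read by CellTiter-Glo after 40 h of incubation. The inhibition rate was expressed relative to 1% DMSO (final) negative control, with oseltamivir phosphate as the positive control. Experiments were run in triplicate.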
# [10] = Cytotoxicity against dog MDCK cells assessed as cell viability at 100 uM measured after 40 hrs by Celltiter-Glo assay relative to control; type: cell-based, Canis lupus familiaris; details: read-out: Activity; summary of the method: as §1
# [11] = target: Hemagglutinin (Influenza A virus) (UniProt B4URE7); experiment: Inhibition of influenza A virus A/WSN/33 HA-mediated chicken erythrocytes hemagglutination pretreated with compound followed by erythrocytes addition measured after 30 mins
# Summary of the method: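 Compound was serially diluted 2-fold in saline and mixed with an equal volume of A/WSN/33 (H1N1) virus in V-bottom plates. Freshly prepared chicken red blood cells (1% v/v in saline) were then added. After 30 min at room temperature, erythrocyte aggregation was scored visually. Anti-HA antibody served as the positive control.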
# [12] = test system: Influenza B virus; experiment: Potency index, ratio of OSV-p IC50 to compound IC50 for antiviral activity against Influenza B virus B/Yamagata/16/88(BY); type: functional
# [13] = test system: Influenza A virus; experiment: Antiviral activity against Influenza A virus A/WSN/33 infected in MDCK cells assessed as reduction in virus-induced cytopathic effect at 100 uM after 40 hrs by Celltiter-Glo assay; type: functional, organism-based; summary of the method: as §3
# Hemagglutinin (Influenza A virus), sequence (B4URE7 as listed by the source): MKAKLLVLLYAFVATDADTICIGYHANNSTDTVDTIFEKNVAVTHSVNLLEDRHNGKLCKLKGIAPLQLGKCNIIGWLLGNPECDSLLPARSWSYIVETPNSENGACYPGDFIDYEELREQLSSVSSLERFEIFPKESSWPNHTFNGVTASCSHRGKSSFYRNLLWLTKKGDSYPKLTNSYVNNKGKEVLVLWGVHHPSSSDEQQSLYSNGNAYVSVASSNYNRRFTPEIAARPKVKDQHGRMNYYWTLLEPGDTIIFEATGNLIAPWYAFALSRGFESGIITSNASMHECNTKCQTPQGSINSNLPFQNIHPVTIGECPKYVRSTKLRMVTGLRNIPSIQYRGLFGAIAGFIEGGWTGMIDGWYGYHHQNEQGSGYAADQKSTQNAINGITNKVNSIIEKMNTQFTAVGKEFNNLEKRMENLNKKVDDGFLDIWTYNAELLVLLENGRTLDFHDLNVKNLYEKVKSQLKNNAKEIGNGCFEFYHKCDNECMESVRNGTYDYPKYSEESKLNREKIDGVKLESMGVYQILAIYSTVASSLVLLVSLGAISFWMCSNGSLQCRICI
smiles,measurement,setting,value
CC1(C)CC[C@]2(C(=O)NCc3cn([C@@H]4O[C@H](CO)[C@@H](O[C@@H]5O[C@H](CO)[C@H](O)[C@H](O)[C@H]5O)[C@H](O)[C@H]4O)nn3)CC[C@]3(C)C(=CC[C@@H]4[C@@]5(C)CC[C@H](O)C(C)(C)[C@@H]5CC[C@]43C)[C@@H]2C1,Activity,[1],Non-Toxic
CC1(C)CC[C@]2(C(=O)NCc3cn([C@@H]4O[C@H](CO)[C@@H](O[C@@H]5O[C@H](CO)[C@@H](O)[C@H](O)[C@H]5O)[C@H](O)[C@H]4O)nn3)CC[C@]3(C)C(=CC[C@@H]4[C@@]5(C)CC[C@H](O)C(C)(C)[C@@H]5CC[C@]43C)[C@@H]2C1,Activity,[1],Non-Toxic
CC(=O)O[C@@H]1[C@@H](OC(C)=O)[C@H](C)O[C@@H](n2cc(CNC(=O)[C@]34CCC(C)(C)C[C@H]3C3=CC[C@@H]5[C@@]6(C)CC[C@H](O)C(C)(C)[C@@H]6CC[C@@]5(C)[C@]3(C)CC4)nn2)[C@@H]1OC(C)=O,Activity,[1],Non-Toxic
CC1(C)CC[C@]2(C(=O)NCc3cn([C@@H]4O[C@H](CO)[C@@H](O[C@H]5O[C@H](CO)[C@@H](O)[C@H](O)[C@H]5O)[C@H](O)[C@H]4O)nn3)CC[C@]3(C)C(=CC[C@@H]4[C@@]5(C)CC[C@H](O)C(C)(C)[C@@H]5CC[C@]43C)[C@@H]2C1,Activity,[1],Non-Toxic
CC(=O)OC[C@H]1O[C@@H](n2cc(CNC(=O)[C@]34CCC(C)(C)C[C@H]3C3=CC[C@@H]5[C@@]6(C)CC[C@H](O)C(C)(C)[C@@H]6CC[C@@]5(C)[C@]3(C)CC4)nn2)[C@H](OC(C)=O)[C@@H](OC(C)=O)[C@@H]1OC(C)=O,Activity,[1],Non-Toxic
CCOC(=O)C1=C[C@@H](OC(CC)CC)[C@H](NC(C)=O)[C@@H](N)C1 [OSELTAMIVIR PHOSPHATE],CC50 at 40 h,[2],> 100 µM
same,IC50,[3],1.82 µM
same,selectivity ratio,[4],> 54.9
same,IC50,[5],> 100 µM
same,IC50,[6],23.4 µM
same,IC50,[7],> 100 µM
same,IC50,[8],> 100 µM
CC1(C)CC[C@]2(C(=O)NCc3cn([C@@H]4OC[C@@H](O)[C@H](O)[C@H]4O)nn3)CC[C@]3(C)C(=CC[C@@H]4[C@@]5(C)CC[C@H](O)C(C)(C)[C@@H]5CC[C@]43C)[C@@H]2C1,inhibition at 100 µM,[9],75%
same,Activity,[1],Toxic
CC1(C)CC[C@]2(C(=O)NCc3cn([C@H]4O[C@H](CO)[C@@H](O)[C@H](O)[C@@H]4O)nn3)CC[C@]3(C)C(=CC[C@@H]4[C@@]5(C)CC[C@H](O)C(C)(C)[C@@H]5CC[C@]43C)[C@@H]2C1,Activity,[1],Non-Toxic
CC(=O)O[C@@H]1[C@@H](OC(C)=O)[C@H](OC(C)=O)CO[C@H]1n1cc(CNC(=O)[C@]23CCC(C)(C)C[C@H]2C2=CC[C@@H]4[C@@]5(C)CC[C@H](O)C(C)(C)[C@@H]5CC[C@@]4(C)[C@]2(C)CC3)nn1,Activity,[1],Non-Toxic
CC1(C)CC[C@]2(C(=O)NCc3cn([C@@H]4OC[C@H](O)[C@H](O)[C@H]4O)nn3)CC[C@]3(C)C(=CC[C@@H]4[C@@]5(C)CC[C@H](O)C(C)(C)[C@@H]5CC[C@]43C)[C@@H]2C1,inhibition at 100 µM,[9],> 75%
same,"viability at 40 h, 100 µM",[10],> 75%
same,CC50 at 40 h,[2],> 100 µM
same,IC50,[3],12.9 µM
same,selectivity ratio,[4],> 7.73
same,Activity,[1],Non-Toxic
CC(=O)OC[C@H]1O[C@@H](n2cc(CNC(=O)[C@]34CCC(C)(C)C[C@H]3C3=CC[C@@H]5[C@@]6(C)CC[C@H](O)C(C)(C)[C@@H]6CC[C@@]5(C)[C@]3(C)CC4)nn2)[C@H](OC(C)=O)[C@@H](OC(C)=O)[C@@H]1O[C@H]1O[C@H](COC(C)=O)[C@@H](OC(C)=O)[C@H](OC(C)=O)[C@H]1OC(C)=O,Activity,[1],Non-Toxic
CC1(C)CC[C@]2(C(=O)NCc3cn([C@@H]4O[C@H](CO)[C@@H](O)[C@H](O)[C@H]4O)nn3)CC[C@]3(C)C(=CC[C@@H]4[C@@]5(C)CC[C@H](O)C(C)(C)[C@@H]5CC[C@]43C)[C@@H]2C1,inhibition at 100 µM,[9],> 75%
same,"viability at 40 h, 100 µM",[10],> 75%
same,CC50 at 40 h,[2],> 100 µM
same,inhibition,[11],Active
same,IC50,[3],5.47 µM
same,selectivity ratio,[4],> 18.3
same,IC50,[5],10.4 µM
same,IC50,[6],5.54 µM
same,IC50,[7],26.1 µM
same,IC50,[8],11.5 µM
same,Ratio IC50,[12],4
same,Activity,[1],Non-Toxic
CC(=O)OC[C@H]1O[C@@H](n2cc(CNC(=O)[C@]34CCC(C)(C)C[C@H]3C3=CC[C@@H]5[C@@]6(C)CC[C@H](O)C(C)(C)[C@@H]6CC[C@@]5(C)[C@]3(C)CC4)nn2)[C@H](OC(C)=O)[C@@H](OC(C)=O)[C@H]1OC(C)=O,inhibition at 100 µM,[9],75%
same,Activity,[1],Toxic
CC1(C)CC[C@]2(C(=O)NCc3cn([C@@H]4O[C@H](CO)[C@@H](O[C@H]5O[C@H](CO)[C@@H](O[C@H]6O[C@H](CO)[C@@H](O)[C@H](O)[C@H]6O)[C@H](O)[C@H]5O)[C@H](O)[C@H]4O)nn3)CC[C@]3(C)C(=CC[C@@H]4[C@@]5(C)CC[C@H](O)C(C)(C)[C@@H]5CC[C@]43C)[C@@H]2C1,Activity,[13],inactive
same,Activity,[1],Non-Toxic
CC(=O)O[C@@H]1[C@@H](OC(C)=O)[C@H](n2cc(CNC(=O)[C@]34CCC(C)(C)C[C@H]3C3=CC[C@@H]5[C@@]6(C)CC[C@H](O)C(C)(C)[C@@H]6CC[C@@]5(C)[C@]3(C)CC4)nn2)OC[C@@H]1OC(C)=O,Activity,[1],Non-Toxic
CC1(C)CC[C@]2(C(=O)NCc3cn([C@@H]4O[C@H](CO)[C@H](O)[C@H](O)[C@H]4O)nn3)CC[C@]3(C)C(=CC[C@@H]4[C@@]5(C)CC[C@H](O)C(C)(C)[C@@H]5CC[C@]43C)[C@@H]2C1,Activity,[1],Non-Toxic
CC(=O)OC[C@H]1O[C@H](n2cc(CNC(=O)[C@]34CCC(C)(C)C[C@H]3C3=CC[C@@H]5[C@@]6(C)CC[C@H](O)C(C)(C)[C@@H]6CC[C@@]5(C)[C@]3(C)CC4)nn2)[C@@H](OC(C)=O)[C@@H](OC(C)=O)[C@@H]1OC(C)=O,inhibition at 100 µM,[9],> 75%
same,"viability at 40 h, 100 µM",[10],> 75%
same,CC50 at 40 h,[2],> 100 µM
same,IC50,[3],7.22 µM
same,selectivity ratio,[4],> 13.8
same,Activity,[1],Non-Toxic
CC(=O)OC[C@H]1O[C@@H](O[C@H]2[C@H](OC(C)=O)[C@@H](OC(C)=O)[C@H](n3cc(CNC(=O)[C@]45CCC(C)(C)C[C@H]4C4=CC[C@@H]6[C@@]7(C)CC[C@H](O)C(C)(C)[C@@H]7CC[C@@]6(C)[C@]4(C)CC5)nn3)O[C@@H]2COC(C)=O)[C@H](OC(C)=O)[C@@H](OC(C)=O)[C@H]1OC(C)=O,Activity,[1],Non-Toxic
CC(=O)OC[C@H]1O[C@@H](n2cc(CNC(=O)[C@]34CCC(C)(C)C[C@H]3C3=CC[C@@H]5[C@@]6(C)CC[C@H](O)C(C)(C)[C@@H]6CC[C@@]5(C)[C@]3(C)CC4)nn2)[C@H](OC(C)=O)[C@@H](OC(C)=O)[C@@H]1O[C@H]1O[C@H](COC(C)=O)[C@@H](O[C@H]2O[C@H](COC(C)=O)[C@@H](OC(C)=O)[C@H](OC(C)=O)[C@H]2OC(C)=O)[C@H](OC(C)=O)[C@H]1OC(C)=O,Activity,[13],inactive
same,Activity,[1],Non-Toxic
C[C@@H]1O[C@@H](n2cc(CNC(=O)[C@]34CCC(C)(C)C[C@H]3C3=CC[C@@H]5[C@@]6(C)CC[C@H](O)C(C)(C)[C@@H]6CC[C@@]5(C)[C@]3(C)CC4)nn2)[C@H](O)[C@H](O)[C@H]1O,inhibition at 100 µM,[9],75%
same,Activity,[1],Toxic
CC(=O)OC[C@H]1O[C@@H](n2cc(CNC(=O)[C@]34CCC(C)(C)C[C@H]3C3=CC[C@@H]5[C@@]6(C)CC[C@H](O)C(C)(C)[C@@H]6CC[C@@]5(C)[C@]3(C)CC4)nn2)[C@H](OC(C)=O)[C@@H](OC(C)=O)[C@@H]1O[C@@H]1O[C@H](COC(C)=O)[C@@H](OC(C)=O)[C@H](OC(C)=O)[C@H]1OC(C)=O,Activity,[1],Non-Toxic
CC1(C)CC[C@]2(C(=O)O)CC[C@]3(C)C(=CC[C@@H]4[C@@]5(C)CC[C@H](O)C(C)(C)[C@@H]5CC[C@]43C)[C@@H]2C1 [OLEANOLIC_ACID],CC50 at 40 h,[2],> 100 µM
same,IC50,[3],72.2 µM
same,selectivity ratio,[4],> 1.38
